Compound activity as filed in PubChem.
Rows were chosen to be rich in hits. Some 2.9% of all compounds tested hit in one or more screens of this group.
Ecoli tolC = blocks growth of E. coli BW25113 tolC mutant | AID 573 | OD615 | growth inhibition, % at 10 µM (by protocol) | 65,000 tested, 2.2% active;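 active means growth inhibition at or above a cutoff equal to the mean over every tested compound plus 3 SD, cut at about 60% in these data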;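 further: growth measured after 20 h incubation at 37 °C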
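Signal: optical density read at 615 nm; Assay system: E. coli ΔtolC::kan strain BW25113; Times: 20 h incubation with compound, 37 °C; Dosing: 10 µM final, single dose.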
Hsp90 inh = displaces geldanamycin probe from tumor Hsp90 | inhibition, % at 30 µM | NCI-N417 lysate Hsp90, Cy3B-geldanamycin FP displacement | AID 429 | 64,000 tested, 0.35% active;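 active means inhibition above 50%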;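 further: 0% = tracer plus lysate wells and 100% = tracer alone without lysate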
Cdc25B block = human M-phase inducer phosphatase 2 inhibition. inhibition, %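 (compounds tested at 10 µM final in the well)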. 65,000 tested, 0.1% active. recombinant Cdc25B, OMFP fluorescence Ex485/Em525. P30305; in the data active means inhibition above about 50%
BAP1 inh = inhibitors of human BAP1 deubiquitinase | recombinant BAP1, Ub-AMC hydrolysis fluorescence kinetic; hits give low values | calls only at 20 µM | 72,000 tested, 0.48% active | AID 436;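 active means activity remaining at or below 50% of control, provided the compound also passes the data quality filters; inactive means the rest, including low values that fail the filters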;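 further: 100% = DMSO wells rate and 0% = substrate alone blank rate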
DUSP1 inh = human dual specificity phosphatase 1 inhibition. P28562. inhibition, %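 (compounds tested at a single concentration somewhere between 10 and 100 µM)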. recombinant MKP-1, OMFP hydrolysis fluorescence. 65,000 tested, 0.15% active;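 active means inhibition above about 50%, limit read from the data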;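 further: 0% = DMSO max control wells and 100% = wells with enzyme stopped by NaOH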
Target sequence (P28562 whole entry, looked up): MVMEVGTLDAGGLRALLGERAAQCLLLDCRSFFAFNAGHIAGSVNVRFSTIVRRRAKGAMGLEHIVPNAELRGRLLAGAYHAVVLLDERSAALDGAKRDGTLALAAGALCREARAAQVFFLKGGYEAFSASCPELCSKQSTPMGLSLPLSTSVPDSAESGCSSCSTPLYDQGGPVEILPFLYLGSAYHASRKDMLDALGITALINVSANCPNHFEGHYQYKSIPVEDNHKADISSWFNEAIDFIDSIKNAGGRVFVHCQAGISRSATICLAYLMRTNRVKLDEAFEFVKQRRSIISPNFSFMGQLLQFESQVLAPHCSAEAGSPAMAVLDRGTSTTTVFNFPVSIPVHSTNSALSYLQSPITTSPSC
Ec RNAP inh = inhibitors of Escherichia coli RNA polymerase. P0A8V2. E. coli RNA polymerase, fluorescence transcription assay. inhibition, %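 (tested at 10 µM)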. 62,000 tested, 0.2% active. AID 559; in the data active means inhibition above about 20%;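 further: 0% = enzyme without compound and 100% = no enzyme blank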
BAP1 inh conf = confirmation of human BAP1 enzyme inhibitors | shares compounds with BAP1 inh | % of control activity, % at 20 µM | purified BAP1, Ub-ethyl ester hydrolysis, HPLC; hits give low values | 310 tested, 8% active;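 active means percent of control activity at or below 60%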
Starred values were filed as active, the others as inactive; i = inactive; u = inconclusive; x = no result given; + = active, no number.

SMILES | Ecoli tolC | Hsp90 inh | Cdc25B block | BAP1 inh | DUSP1 inh | Ec RNAP inh | BAP1 inh conf
O=C(CSc1nnc(C2CC2)n1Cc1ccccc1)c1cc2ccccc2o1 | 8 | -34 | 2 | + | 20 | 4 | 91
C=CCn1c(COc2cccc(C)c2)nnc1SCC(=O)NC(=O)NCc1ccco1 | 1 | -2 | 8 | + | 18 | 3 | 137
CCOC(=O)c1oc2ccc3c(c2c1C)C(=O)CC1(CCN(C(=O)OCC)CC1)O3 | 52 | 0 | -15 | + | 29 | -3 | 84
Cn1ccnc1SCC(=O)Nc1ccc2c(c1)COC2=O | 11 | -7 | 8 | x | -1 | 10 | x
CCOc1cc(C(=O)O)cc(Cl)c1OCC#N | -12 | -3 | 4 | + | 18 | 4 | 104
COc1ccc(OC)c(C2CC(=O)N3CN(c4cccc(Cl)c4C)CSC3=C2C#N)c1 (stereo not drawn) | 11 | -3 | -5 | + | 8 | 8 | 104
Cc1nn(-c2ccc(Cl)cc2)c2sc(C(=O)N3CCN(C(=O)c4ccco4)CC3)cc12 | 9 | x | -11 | x | 2 | 11 | x
CCOC(=O)c1ccccc1NC(=O)COc1ccccc1 | 39 | -2 | -7 | i | -2 | 7 | x
COc1ccccc1CN(Cc1cc2c(C)ccc(C)c2[nH]c1=O)Cc1nnnn1Cc1ccco1 | 18 | -6 | -17 | + | 22 | 5 | 94
Cc1ccc(-c2nnn(CC(=O)Nc3ccc(S(=O)(=O)N4CCC(C)CC4)cc3)n2)cc1 | 13 | -1 | 6 | + | -12 | 4 | 73
CC1(C)CC(=O)C=C(NCCN2CCN(C(=O)Nc3ccc(Cl)cc3)CC2)C1 | -2 | -3 | -5 | i | 9 | -1 | x
N#Cc1c(N=Cc2c[nH]c3ccccc23)oc(-c2ccccc2)c1-c1ccccc1 | x | x | x | i | x | x | x
O=C(O)CCc1ccc(-c2ccccc2)n1-c1cccc(O)c1 | 9 | -4 | 10 | + | 37 | x | 143
Cc1ccc(N(CCCCN2C(=O)c3ccccc3C2=O)C(=O)c2ccc([N+](=O)[O-])cc2)cc1 | x | x | x | i | x | x | x
O=C1Nc2ccc(S(=O)(=O)Nc3ccc4oc5c(c4c3)CCCC5)c3cccc1c23 | x | x | x | i | x | x | x
COc1ccc(C)cc1NC(=O)CN1CCN(S(=O)(=O)c2ccc(C(C)C)cc2)CC1 | 14 | 1 | -14 | + | 0 | 9 | 111
O=C(Nc1cccc(-c2nc3ccccc3[nH]2)c1)c1cccc(NC(=O)c2ccco2)c1 | 13 | -7 | -2 | + | 10 | 9 | 135
Cc1noc(C)c1COC(=O)c1cc(=O)[nH]c2ccccc12 | 6 | 1 | 8 | i | 21 | -4 | x
Cc1cc(Cl)ccc1OCC(=O)Nc1ccc(N2CCOCC2)cc1 | x | x | x | i | x | x | x
CN1CCN(c2nc(-c3cccnc3)nc3ccccc23)CC1 | 0 | -2 | -10 | i | 4 | x | x
CCOc1ccccc1NC(=O)NC(=O)N(C1CCCCC1)S(C)(=O)=O | x | x | x | i | x | x | x
O=C(NCc1ccco1)c1cc2n(n1)C(C(F)(F)F)CC(c1ccc(Br)cc1)N2 (stereo not drawn) | 13 | -1 | 5 | + | 0 | 10 | u
CCCc1cc(C(=O)Nc2cccc(C(C)=O)c2)no1 | -9 | -2 | -7 | i | -2 | 4 | x
Cc1cc(S(=O)(=O)N2CCN(c3ccccc3C)CC2)ccc1F | 64* | -2 | -9 | + | -5 | 8 | 126
Cn1nc(-c2ccc(Cl)cc2)c2cc(C(=O)NC3CC3)sc21 | 4 | -4 | -14 | + | 2 | 5 | 155
Cc1csc(NC(=O)c2cc3c(s2)CCC3)n1 | 20 | x | -29 | x | 3 | 1 | x
CCOC(=O)c1oc2ccc(S(=O)(=O)n3nc(-c4ccc(OC)cc4)cc3N)cc2c1C | 20 | -1 | 5 | + | 17 | 2 | 75
Cc1ccc(SCc2c(C#N)c3ccccc3n2C)cc1 | -5 | -3 | 7 | i | 17 | 7 | x
CCOC(=O)c1cnc(SCC(=O)Nc2sc(C)c(C)c2C#N)nc1N | 2 | -4 | -11 | + | 4 | 8 | 31*
Cc1noc(C)c1S(=O)(=O)N(C)CC(=O)NCc1ccccc1 | -3 | 2 | 9 | i | 8 | -3 | x
